Active and inactive are the calls of the source. The calls are words filed in the database; no cut-off is given here.
Tests used:
[1] = test system: Brain; test: Antioxidant activity in Sprague-Dawley albino rat brain homogenate assessed as inhibition of hydroxyl radical dependent lipoperoxidation measuring malondialdehyde production at 100 uM after 30 mins by TBARS assay; format: functional, tissue-based
Outline: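 Rat brain homogenized 10% (w/v) in phosphate buffer pH 7.4; 100 μL homogenate with 20 μM FeCl3 and 100 μM ascorbic acid (final), test compound at 100 μM final, 1 mL, 30 min at 37 °C. TBA/HCl added, boiled 10 min, n-butanol extraction, A532; TBARS as nmol MDA per 10 mg wet tissue vs tetramethoxypropane standard curve. At least two determinations in triplicate.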

[2] = test system: Liver; test: Induction of NO generation in Sprague-Dawley albino rat liver homogenate at 10^-4 M after 1 hr by Griess reaction; format: functional, tissue-based
Outline: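 Rat liver rinsed in ice-cold sucrose buffer (100 mM K2HPO4, 1 mM EDTA, 1.15% KCl, 0.25 M sucrose, 0.1% EtOH, pH 7.4), homogenized 1/6 w/v, gauze-filtered, spun 600g 10 min at 0 °C to remove nuclei. Incubated with compound 1 h at 37 °C; nitrite measured by Griess reaction at 543 nm, given as % NO2− (mol/mol) relative to compound added. At least two determinations in triplicate.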

[3] = species: Rattus norvegicus; test: Inhibition of Aldehyde reductase in Sprague-Dawley albino rat at 100 uM
Outline: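 Rat kidney ALR1 at 37 °C with 20 mM sodium D-glucuronate and 0.12 mM NADPH (stock levels), dialyzed enzyme, 0.1 M sodium phosphate pH 7.2; rate calibrated to 0.015 absorbance unit/min. NADPH oxidation followed at 340 nm; blank without substrate. Percent inhibition at 100 μM.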

[4] = molecular target: Aldo-keto reductase family 1 member B1 (Rattus norvegicus, UniProt P07943); test: Inhibition of Sprague-Dawley albino rat lens ALR2 by spectrophotometry; format: tissue-based, Lens of camera-type eye
[5] = molecular target: Aldo-keto reductase family 1 member B1 (Rattus norvegicus) (UniProt P07943); test: Ratio of KM07100 IC50 to compound IC50 for Sprague-Dawley albino rat lens ALR2; format: tissue-based; conditions: Lens of camera-type eye

Structure (SMILES)	inhibition [1]	Activity [2]	inhibition [3]	IC50 [4]	Ratio IC50 [5]
[O-][n+]1onc2cc(OCc3ccc(Br)cc3)ccc21	Active	2%	19%	7360 nM	
[O-][n+]1onc2cc(OCc3ccc(C(F)(F)F)cc3)ccc21	Active	2%	14%	1940 nM	
[O-][n+]1onc2cc(OCc3ccc4ccccc4c3)ccc21	Active	2%	35%	1430 nM	
[O-][n+]1onc2cc(OCc3ccccc3)ccc21	50%	2%	26%	990 nM	36
[O-][n+]1onc2cc(OCc3nc4ccccc4s3)ccc21	Active	inactive	38%	420 nM	
O=[N+]([O-])c1cccc(COc2ccc3c(c2)no[n+]3[O-])c1	Active	2%	5%	460 nM	
Cc1c(C)c2c(c(C)c1O)CC[C@@](C)(CCC[C@H](C)CCC[C@H](C)CCCC(C)C)O2	Active				
Cc1ccc(COc2ccc3c(c2)no[n+]3[O-])cc1	Active	2%	24%	830 nM	
[O-][n+]1onc2cc(OCc3ccc(F)cc3)ccc21	Active	inactive	inactive	820 nM	
[O-][n+]1onc2cc(OCc3ccc(Br)cc3F)ccc21	Active	inactive	inactive	1410 nM	
[O-][n+]1onc2cc(OCc3ccc(Cl)cc3)ccc21	Active	2%	19%	920 nM	
[O-][n+]1onc2cc(OCCc3ccccc3)ccc21	Active	2%	11%	5900 nM	
O=S(=O)(Oc1ccc2nonc2c1)c1ccc(Cl)s1			20%		
COc1ccc(COc2ccc3c(c2)no[n+]3[O-])cc1	Active	2%	inactive	4520 nM	

From ChEMBL document CHEMBL2176922, “Benzofuroxane derivatives as multi-effective agents for the treatment of cardiovascular diabetic complications. Synthesis, functional evaluation, and molecular modeling studies” (J Med Chem, 2012)
